{"data": "Measured values collected from several papers", "target": "Bone morphogenetic protein receptor type-1B (BMPR1B, Homo sapiens, UniProt O00238)", "note": "Compare with care: the assays were run in different laboratories."}
{"Structure (SMILES)": "FC(F)(F)Oc1cccc(-c2cnc3ccc(-c4ccncc4)nn23)c1", "assay": "cell-free assay, competition with immobilised ligand", "setting": "5 µM", "remaining binding [%]": 22}
{"Structure (SMILES)": "CN(CCCC(F)(F)F)c1nccc(-c2cnn3ncccc23)n1", "assay": "binding", "setting": "1 µM", "remaining binding [%]": 93}
{"Structure (SMILES)": "O=C(c1ccc(Nc2ncc(Cl)c(-c3cc4ccccc4s3)n2)cc1)N1CCC(N2CCCC2)CC1", "assay": "binding, competition with immobilised ligand", "setting": "1 µM", "remaining binding [%]": 62}
{"Structure (SMILES)": "CSc1cccnc1N1CCN(Cc2nc3ccccc3[nH]2)CC1", "assay": "cell-free assay, competition with immobilised ligand", "setting": "1 µM", "remaining binding [%]": 80}
{"Structure (SMILES)": "N[C@H]1CCN(c2nccc(-c3cnn4ncccc34)n2)C1", "assay": "binding", "setting": "1 µM", "remaining binding [%]": 100}
{"Structure (SMILES)": "O=C(NCCCN1CCOCC1)c1ccc(Nc2ncc(Cl)c(-c3ccc(Cl)s3)n2)cc1", "assay": "binding, competition with immobilised ligand", "setting": "1 µM", "remaining binding [%]": 56}
{"Structure (SMILES)": "Nc1ncc2c(n1)-c1c([nH]c3ccc(C#CC4CC4)cc13)CCCC2", "assay": "binding, competition with immobilised ligand", "setting": "1 µM", "remaining binding [%]": 96}
{"Structure (SMILES)": "c1cncc(-c2cccc(Nc3nccc(NC4CCCCC4)n3)c2)c1", "assay": "binding, competition with immobilised ligand", "setting": "10 µM", "remaining binding [%]": 47}
{"Structure (SMILES)": "COc1ccc2c(c1)O[C@H](c1ccc(OC)c(OC)c1)C[C@@H]2NC(=O)C1(c2ccc3c(c2)OC(F)(F)O3)CC1", "assay": "cell-free assay, competition with immobilised ligand", "setting": "1 µM", "remaining binding [%]": 100}
{"Structure (SMILES)": "F[C@@H]1CCN(c2nccc(-c3cnn4ncccc34)n2)C1", "assay": "binding", "setting": "1 µM", "remaining binding [%]": 72}
{"Structure (SMILES)": "COCCOc1nc(-c2ccc(Cl)nc2)nc2c1CN(C(=O)c1ncn3ccccc13)CC2", "assay": "cell-free assay, competition with immobilised ligand", "setting": "0.1 µM", "remaining binding [%]": 100}
{"Structure (SMILES)": "CN(c1nccc(-c2cnn3ncccc23)n1)C1CC1", "assay": "binding", "setting": "1 µM", "remaining binding [%]": 76}
{"Structure (SMILES)": "O=C(c1ccc(Nc2nccc(-c3cc4ccccc4s3)n2)cc1)N1CCC(N2CCCC2)CC1", "assay": "binding, competition with immobilised ligand", "setting": "1 µM", "remaining binding [%]": 41}
{"Structure (SMILES)": "Cc1cnn2ncc(-c3ccnc(N(C)C)n3)c2c1", "assay": "binding", "setting": "1 µM", "remaining binding [%]": 67}
{"Structure (SMILES)": "O=C1CCc2cc(Nc3cc(OC4CCOCC4)c([N+](=O)[O-])cc3Cl)ccc2N1", "assay": "cell-free assay, competition with immobilised ligand", "setting": "1 µM", "remaining binding [%]": 87}
{"Structure (SMILES)": "O=C(Nc1c[nH]nc1C(=O)NC1CCNCC1)c1cc(F)cc(F)c1", "assay": "binding, competition with immobilised ligand", "setting": "1 µM", "remaining binding [%]": 84}
{"Structure (SMILES)": "CCCCN(CCCC)C(=O)CN1C[C@H](c2cc(OC)c3c(c2)OCO3)[C@@H](C(=O)O)[C@@H]1CC(C)(C)CCC", "assay": "cell-free assay, competition with immobilised ligand", "setting": "1 µM", "remaining binding [%]": 59}
{"Structure (SMILES)": "c1cnn2ncc(-c3ccnc(N4CCC45COC5)n3)c2c1", "assay": "binding", "setting": "1 µM", "remaining binding [%]": 52}
{"Structure (SMILES)": "O=c1nc(-c2ccccn2)sc2ccccc12", "assay": "cell-free assay, competition with immobilised ligand", "setting": "1 µM", "remaining binding [%]": 75}
{"Structure (SMILES)": "COc1cnc(Nc2cccc(S(N)(=O)=O)c2)nc1N1CCN(c2ccccc2)C(=O)C1", "assay": "binding, competition with immobilised ligand", "setting": "1 µM", "remaining binding [%]": 100}
{"Structure (SMILES)": "CN([C@@H]1CCc2c(CC(=O)O)c3cc(S(C)(=O)=O)ccc3n2C1)S(=O)(=O)c1ccc(F)cc1", "assay": "cell-free assay, competition with immobilised ligand", "setting": "1 µM", "remaining binding [%]": 100}
{"Structure (SMILES)": "CN(C)c1ncc(F)c(-c2cnn3ncccc23)n1", "assay": "binding", "setting": "1 µM", "remaining binding [%]": 64}
